{"source": "ChEMBL document CHEMBL1212863", "about": "“Synthesis, and biological evaluation of 2-(4-aminophenyl)benzothiazole derivatives as photosensitizing agents” (2010)", "key": {"[1]": {"assay": "Cell cycle arrest in human BCC cells assessed as accumulation at sub G1 phase at 4 uM incubated for 4 hrs followed by 1 J/cm'2 UV irradiation measured after 24 hrs […]", "assay_type": "functional", "outline": "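BCC cells (ATCC; RPMI1640, 10% FCS) exposed 4 h to agent, rinsed, irradiated in PBS with UVA (365 nm peak, 0.75 mW/cm²) at 1 J/cm². After 24 h, cells were fixed in 50% cold ethanol at −20 °C, treated with 100 µg/mL RNase A for 20 min at 37 °C, and stained with 50 µg/mL PI. 10,000 events were read by flow cytometry; the sub-G1 fraction was counted as apoptotic.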"}, "[2]": {"target": "c-Jun N-terminal kinase, JNK (Homo sapiens) (UniProt P45983+P53779+P45984)", "assay": "Inhibition of JNK phosphorylation in human BCC cells at 4 uM incubated for 4 hrs followed by 1 J/cm'2 UV irradiation", "assay_type": "cell-based", "outline": "(§1)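 BCC cells were exposed to drug with UVA irradiation. Blots were blocked in 5% milk/PBS-T and probed for total and phospho-ERK, p38 and JNK. HRP secondaries and chemiluminescence were used; bands were quantified by densitometric scanning.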"}, "[3]": {"assay": "Induction of apoptosis in human BCC cells assessed as decrease in intracellular ATP level at 2 uM incubated for 4 hrs followed by 1 J/cm'2 UV irradiation […]", "assay_type": "functional", "set-up": "scale not given: the % may be the effect or the level left"}, "BCC [4]": {"tested_on": "BCC", "assay": "Induction of apoptosis in human BCC cells assessed as decrease in mitochondrial potential at 2 uM incubated for 4 hrs followed by 1 J/cm'2 UV irradiation measured after 24 hrs", "assay_type": "functional, cell-based", "outline": "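BCC dishes grown 24 h were pretreated 4 h at 0, 2 or 4 µM and given 1 J/cm² UVA, then trypsinized. Cells were stained 30 min at room temperature with DiOC₆ (100 nM/mL), washed, and read immediately by flow cytometry (FL-1, 530/30 nm). The percentage of cells with reduced Δψmt was scored from 10,000 cells. Three independent experiments were run.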"}, "[5]": {"assay": "Induction of apoptosis in human BCC cells assessed as decrease in intracellular ATP level at 4 uM incubated for 4 hrs followed by 1 J/cm'2 UV irradiation […]", "assay_type": "functional", "set-up": "scale not given: the % may be the effect or the level left"}, "BCC [6]": {"tested_on": "BCC", "assay": "Induction of apoptosis in human BCC cells assessed as increase in intracellular H2O2 level at 4 uM incubated for 4 hrs followed by 1 J/cm'2 UV irradiation […]", "assay_type": "functional, cell-based", "outline": "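ROS was measured in BCC cells given 0–4 µM drug, with or without catalase (800 U/mL) pretreatment, and then irradiated with UVA. Immediately after irradiation, DCFH-DA (10 µM) was added for 30 min at 37 °C. DCF fluorescence was read by flow cytometry on FL-1.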"}, "[7]": {"assay": "Induction of apoptosis in human BCC cells assessed as caspase3 activation at 4 uM incubated for 4 hrs followed by 1 J/cm'2 UV irradiation measured after 24 hrs […]", "assay_type": "functional", "conditions": "in the assay text read “2 uM” for “4 uM”", "outline": "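Caspase-3 was measured in BCC cells 24 h after 4 h drug exposure and 1 J/cm² UVA (365 nm) given in PBS. Pellets were lysed in cold buffer (25 µL per 10⁶ cells), spun at 12,000 rpm for 10 min at 4 °C, and the supernatant assayed colorimetrically by pNA release at 405 nm. Results are mean SD.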"}, "[8]": {"assay": "Phototoxicity against human BCC cells assessed as cell viability at 4 uM incubated for 4 hrs followed by 0.5 J/cm'2 UV irradiation measured after 24 hrs by MTT assay", "assay_type": "functional", "conditions": "light or radiation study, read-out: Activity", "outline": "(§2)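 MTT assay: BCC cells were seeded at 2500/well and attached overnight. Cells were incubated 4 h with drug in triplicate, rinsed, irradiated in PBS with 365 nm UVA (0.25, 0.5 or 1 J/cm²), then returned to medium. After 24 h, MTT was added for 2 h at 37 °C, formazan was dissolved in DMSO, and absorbance was read at 540 nm relative to untreated controls.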"}, "[9]": {"assay": "Phototoxicity against human BCC cells assessed as cell viability at 4 uM incubated for 4 hrs followed by 0.25 J/cm'2 UV irradiation measured after 24 hrs by MTT assay", "assay_type": "functional", "conditions": "light or radiation study, read-out: Activity", "outline": "as §2"}, "BCC [10]": {"tested_on": "BCC", "assay": "Inhibition of MAPK phosphorylation in human BCC cells at 4 uM incubated for 4 hrs followed by 1 J/cm'2 UV irradiation", "assay_type": "cell-based", "outline": "as §1"}, "[11]": {"assay": "Induction of apoptosis in human BCC cells assessed as caspase3 activation at 4 uM incubated for 4 hrs followed by 1 J/cm'2 UV irradiation measured after 24 hrs […]"}, "[12]": {"assay": "Phototoxicity against human BCC cells assessed as cell viability at 4 uM incubated for 4 hrs followed by 1 J/cm'2 UV irradiation measured after 24 hrs by MTT assay", "assay_type": "functional", "conditions": "light or radiation study, read-out: Activity", "outline": "as §2"}, "BCC [13]": {"tested_on": "BCC", "assay": "Induction of ERK phosphorylation in human BCC cells at 4 uM incubated for 4 hrs followed by 1 J/cm'2 UV irradiation"}}, "note": "Active and inactive are the calls of the source. The rule behind the calls is not given here."}
{"compound": "CCc1ccc2nc(-c3ccc(N)c(C)c3)sc2c1", "values": [{"measurement": "Activity", "setting": "[1]", "result": 13.8, "unit": "%"}]}
{"compound": "Cc1cc(-c2nc3ccc(C(F)(F)F)cc3s2)ccc1N", "values": [{"measurement": "Activity", "setting": "[1]", "result": 6.4, "unit": "%"}]}
{"compound": "Cc1ccc2nc(-c3ccc(N)cc3)sc2c1", "values": [{"measurement": "Activity", "setting": "[1]", "result": 13.4, "unit": "%"}]}
{"compound": "Nc1ccc(-c2nc3ccc(C(F)(F)F)cc3s2)cc1", "values": [{"measurement": "Activity", "setting": "[2]", "result": "inactive"}, {"measurement": "Activity", "setting": "[3]", "result": 30, "unit": "%"}, {"measurement": "Activity", "setting": "BCC [4]", "result": "Active"}, {"measurement": "Activity", "setting": "[5]", "result": 45, "unit": "%"}, {"measurement": "Activity", "setting": "[1]", "result": 35.4, "unit": "%"}, {"measurement": "Activity", "setting": "BCC [6]", "result": "Active"}, {"measurement": "Activity", "setting": "[7]", "result": 19.5, "unit": "%"}, {"measurement": "viability at 4 µM", "setting": "[8]", "result": 65, "unit": "%"}, {"measurement": "viability at 4 µM", "setting": "[9]", "result": 71, "unit": "%"}, {"measurement": "Activity", "setting": "BCC [10]", "result": "inactive"}, {"measurement": "Activity", "setting": "[11]", "result": 27.5, "unit": "%"}, {"measurement": "viability at 4 µM", "setting": "[12]", "result": 45, "unit": "%"}, {"measurement": "Activity", "setting": "BCC [13]", "result": "Active"}]}
{"compound": "COc1ccc2nc(-c3ccc(N)c(C)c3)sc2c1", "values": [{"measurement": "Activity", "setting": "[1]", "result": 14.8, "unit": "%"}]}
{"compound": "COc1cccc2nc(-c3ccc(N)cc3)sc12", "values": [{"measurement": "Activity", "setting": "[1]", "result": 24.4, "unit": "%"}]}
{"compound": "Cc1cc(-c2nc3ccccc3s2)ccc1N", "values": [{"measurement": "Activity", "setting": "[1]", "result": 13.6, "unit": "%"}]}
{"compound": "Nc1ccc(-c2nc3ccccc3s2)cc1", "values": [{"measurement": "Activity", "setting": "[1]", "result": 6.5, "unit": "%"}]}
{"compound": "COc1ccc2nc(-c3ccc(N)cc3)sc2c1", "values": [{"measurement": "Activity", "setting": "[1]", "result": 6.5, "unit": "%"}]}
{"compound": "CCc1ccc2nc(-c3ccc(N)cc3)sc2c1", "values": [{"measurement": "Activity", "setting": "[1]", "result": 29.2, "unit": "%"}]}
